Results filed as inconclusive are left out.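 Rule for the calls, unless noted: active = cell viability at or below a set limit in both duplicate runs, the limit being the all-compound median minus 4 SD (cut at about 23% in these data, passing the limit was not always enough); inconclusive = no clear call, values can overlap the other calls; inactive = the rest.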
Assays:
[1] = S. cerevisiae growth inhibition in permissive medium (OD615), pilot counter-assay for S. cerevisiae lifespan shortening project, permissive growth control (AID 705;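 active = growth inhibition above 25% in both replicates, a cutoff set 3 SD above the mean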); details: OD615, 24 h, at 10 µM, hits give high values
Method in brief: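 Timing: 24 h exposure, 30 °C / Material: Saccharomyces cerevisiae strain carrying genetically modified DeaD replicative-lifespan system / Signal: OD at 615 nm / Compound: 10 µM single dose, 0.25% DMSO / Medium: SC raffinose/galactose permissive medium / Evaluation: reduction in yeast growth (OD615)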

[2] = S. cerevisiae growth inhibition in restrictive medium, OD615, pilot screen, restrictive growth control, yeast lifespan reduction project (AID 706;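 active = growth inhibition above a set limit, 3 SD over mean compound inhibition, in both replicates, cut at about 43% in these data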;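 note: modified DeaD lifespan yeast strain shifted to restrictive glucose medium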); details: OD615, 48 h, at 10 µM, hits give high values
Method in brief: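 System: Engineered S. cerevisiae DeaD strain | Detection: OD615 | Buffer or medium: CSMM-D glucose medium | Doses: 10 µM compound, 0.25% DMSO | Timing: 4 h pre-growth plus 48 h compound exposure, 30 °C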

[3] = doxorubicin toxicity protection in MRP-1 cells – H69AR cells, CellTiter-Glo, duplicate, MRP-1 activator project, pilot screen (AID 807;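 active = viability increase at or above a cutoff of the median across tested compounds plus 3 SD, cut at about 8.5% in these data, passing the limit was not always enough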;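 note: compound pretreatment 18-22 h then 72 h combined with doxorubicin; 0% = doxorubicin alone and 100% = vehicle without doxorubicin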); details: H69AR viability with doxorubicin, CellTiter-Glo luminescence; at 10 µM; hits give high values
[4] = viability of HCT116 without oncogenic beta-catenin – human colon tumor cells, pilot screen (AID 823); details: HCT116 beta-catenin knockout viability, CellTiter-Glo, 60 h; at 10 µM; hits give low values;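 note: 0% = wells killed by 20 µM Hyamine and 100% = untreated DMSO cell wells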
[5] = viability of PTEN-null HCT116 cells – cell-based, HCT116 clonal line, CellTiter-Glo, pilot screen (AID 824;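 active = viability at or below 27.92% in each of two runs, the all-compound median minus 4 SD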;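 note: 0% = 20 µM Hyamine control and 100% = vehicle cell control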); details: HCT116 PTEN-deleted viability, 60 h, at 10 µM, hits give low values
[6] = RAM pathway blockade in budding yeast – dse1pr::URA3 reporter, 5-FOA selection, pilot screen (AID 869;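 active = inhibition over a set limit, the all-compound mean plus 3 SD, in both replicate runs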;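 note: 0% = DMSO wells with no growth and 100% = 10 µM 1-NA-PP1 with full growth; RAM network block rescues cells from 5-FOA so hits raise OD615 growth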); details: S. cerevisiae dse1pr::URA3 5-FOA growth, OD615, 2 d; at 10 µM; hits give high values; strain carries analog-sensitive mutant Cbk1 kinase
[7] = RAM signaling pathway blockade in yeast – S. cerevisiae, Pdr1DBD-CYC8 efflux-inhibited sensitized strain, primary screen (AID 1298;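 active = RAM network inhibition above 8.4% in each of two replicates, 3 SD over the compound average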;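 note: 0% = DMSO untreated cells without growth and 100% = 10 µM 1-NA-PP1 full growth; higher means more yeast growth rescued from 5-FOA killing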); details: S. cerevisiae cbk1-as DSE1-URA3 strain, 5-FOA growth OD615, 2 d; at 50 µM; hits give high values

COc1ccc(N=C(C)C2=C(O)COC2=O)cc1
inactive: growth inhibition [1] -1.31% | growth inhibition [2] 5.13% | viability increase [3] -3.62% | viability [4] 97.6% | viability [5] 99% | inhibition [6] 1.12% | RAM network inhibition [7] 5.23%

CCN(CC)S(=O)(=O)c1ccc(S(=O)(=O)N2CCN(CCC#N)CC2)cc1
inactive: growth inhibition [1] -8.46% | growth inhibition [2] -3.54% | viability increase [3] -1.58% | viability [4] 99.6% | viability [5] 94.7% | inhibition [6] 1.38% | RAM network inhibition [7] -1.32%

CC(=NCCN1CCOCC1)C1=C(O)c2ccccc2C1=O
inactive: growth inhibition [1] -5.16% | growth inhibition [2] -12.6% | viability increase [3] -1.7% | viability [4] 103% | viability [5] 100% | inhibition [6] 1.3% | RAM network inhibition [7] -0.73%

Clc1ccccc1OCCN1CCCCC1
inactive: growth inhibition [1] -14.4% | growth inhibition [2] -20.6% | viability increase [3] 0.57% | viability [4] 85.5% | viability [5] 96.2% | inhibition [6] 0.6% | RAM network inhibition [7] 6.74%

COC(=O)C1C2C=CC3(CN(c4ccc(Cl)c(F)c4)C(=O)C13)O2 (configuration not stated)
inactive: growth inhibition [1] -5.96% | growth inhibition [2] 0.405% | viability increase [3] -1.28% | viability [4] 94.6% | viability [5] 91.8% | inhibition [6] 1.67% | RAM network inhibition [7] 2.93%

Cc1ccc(-c2nc(NC(=O)CSc3nnc(C)s3)ns2)cc1
inactive: growth inhibition [1] -5.46% | growth inhibition [2] 2.65% | viability increase [3] -0.8% | viability [4] 123% | viability [5] 102% | inhibition [6] 0.34% | RAM network inhibition [7] 2.66%

CC(=O)NCc1nc2ccccc2n1Cc1ccccc1F
inactive: growth inhibition [1] -7.66% | growth inhibition [2] -15.8% | viability increase [3] -0.31% | viability [4] 108% | viability [5] 104% | inhibition [6] 3.39% | RAM network inhibition [7] 2.03%

COc1ccc(C2C3=C(CCCC3=O)Nc3nc(SCc4ccc(C(=O)O)cc4)nn32)cc1OC (configuration not stated)
inactive: growth inhibition [1] -7.69% | growth inhibition [2] -1.59% | viability increase [3] -0.88% | viability [4] 92.8% | viability [5] 95.3% | inhibition [6] 3.18% | RAM network inhibition [7] 3.48%

CC(C)n1c(NCc2cc(Cl)ccc2O)nc2ccccc21
inactive: growth inhibition [1] -3.83% | growth inhibition [2] -7.78% | viability increase [3] -0.71% | viability [4] 88.8% | viability [5] 87.9% | inhibition [6] -0.06% | RAM network inhibition [7] 1.06%

Cc1cccc2sc(NC(=O)CCNS(=O)(=O)c3cccc4nonc34)nc12
inactive: growth inhibition [1] -11.1% | growth inhibition [2] -6.5% | viability increase [3] -5.31% | viability [4] 86.1% | viability [5] 80.7% | inhibition [6] 2.71% | RAM network inhibition [7] 7.24%

Cc1ccccc1NCN1C(=O)C2C3C=CC(C3)C2C1=O (configuration not stated)
inactive: growth inhibition [1] -11.2% | growth inhibition [2] -18.2% | viability increase [3] -2.43% | viability [4] 86% | viability [5] 96.2% | inhibition [6] 3.66% | RAM network inhibition [7] 0.48%

CCCC(=O)Nc1nc(-c2ccc3c(c2)OCCO3)cs1
inactive: growth inhibition [1] -12% | growth inhibition [2] -6.14% | viability increase [3] 2.44% | viability [4] 77.9% | viability [5] 83.3% | inhibition [6] 1.37% | RAM network inhibition [7] 0.85%

CCOC(=O)N1CCC(NC(=O)c2cnc3n(c2=O)CCS3)CC1
inactive: growth inhibition [1] -1% | growth inhibition [2] -6.85% | viability increase [3] 1.34% | viability [4] 101% | viability [5] 100% | inhibition [6] 2.27% | RAM network inhibition [7] 1.68%

COc1ccccc1-n1c2c(cc(C(=O)N3CCC(C)CC3)c1=O)C(=O)CC(C)(C)C2
inactive: growth inhibition [1] -21.2% | growth inhibition [2] -5.49% | viability increase [3] -0.6% | viability [4] 101% | viability [5] 90.7% | inhibition [6] 0.005% | RAM network inhibition [7] 4.67%

COC(=O)c1ccccc1N(Cc1ccccc1)S(C)(=O)=O
inactive: growth inhibition [1] -3.77% | growth inhibition [2] -8.56% | viability increase [3] -4.02% | viability [4] 90.6% | viability [5] 105% | inhibition [6] -0.425% | RAM network inhibition [7] 1.83%

COC(=O)c1cccc(NC(=O)C(C)N2C(=O)c3ccccc3C2=O)c1 (configuration not stated)
inactive: growth inhibition [1] -16.2% | growth inhibition [2] 10.2% | viability increase [3] -1.25% | viability [4] 93.4% | viability [5] 106% | inhibition [6] 1.77% | RAM network inhibition [7] 2.77%

Cc1ccc(C(=O)NCCCCNC(=O)c2ccc(C)o2)o1
inactive: growth inhibition [1] -5.8% | growth inhibition [2] -4.64% | viability increase [3] -1.97% | viability [4] 106% | viability [5] 96.3% | inhibition [6] 3.56% | RAM network inhibition [7] 4.03%

COC(=O)c1ccc(C2C(C(=O)Nc3ccc(C)cc3C)=C(C)Nc3ncnn32)cc1 (configuration not stated)
inactive: growth inhibition [1] 2.06% | growth inhibition [2] 9.76% | viability increase [3] -2.32% | viability [4] 97.2% | viability [5] 92.9% | inhibition [6] 2.46% | RAM network inhibition [7] 8.36%

O=C(CCCC(=O)Nc1cccnc1)Nc1cccnc1
inactive: growth inhibition [1] -6.39% | growth inhibition [2] 3.58% | viability increase [3] -0.66% | viability [4] 103% | viability [5] 99.2% | inhibition [6] 0.385% | RAM network inhibition [7] 6.65%

COC(=O)c1cn(NC(=O)CC2CCCCC2)c(=O)c2ccccc12
inactive: growth inhibition [1] 7.57% | growth inhibition [2] 1.75% | viability increase [3] 0.01% | viability [4] 94% | viability [5] 91.7% | inhibition [6] 0.24% | RAM network inhibition [7] 2.22%

Cn1c(=O)n(C)c2cc(CN3C(=O)OC(C)(C)C3(C)O)ccc21 (configuration not stated)
inactive: growth inhibition [1] 2.22% | growth inhibition [2] 0.365% | viability increase [3] -1.11% | viability [4] 105% | viability [5] 95.2% | inhibition [6] 0.09% | RAM network inhibition [7] 4.45%

CC1(C)C(=O)OC(c2cc(Br)ccc2O)C(C)(C)C1=O (configuration not stated)
inactive: growth inhibition [1] -8.82% | growth inhibition [2] -1.84% | viability increase [3] -2.35% | viability [4] 90.2% | viability [5] 82.1% | inhibition [6] -0.355% | RAM network inhibition [7] 4.3%

CC(=O)Nc1ccc2nc(-c3cccs3)[nH]c2c1
inactive: growth inhibition [1] -5.51% | growth inhibition [2] -15.4% | viability increase [3] -2.88% | viability [4] 97.8% | viability [5] 90.3% | inhibition [6] 2.38% | RAM network inhibition [7] 4.66%

CC1CC(C)CN(c2nc3c(c(=O)[nH]c(=O)n3C)n2CCSc2nc3ccccc3o2)C1 (configuration not stated)
inactive: growth inhibition [1] -8.58% | growth inhibition [2] -7.3% | viability increase [3] -2.41% | viability [4] 93.2% | viability [5] 93.6% | inhibition [6] 0.335% | RAM network inhibition [7] -0.32%

O=C(Nc1ccc(S(=O)(=O)N2CCCCCC2)cc1)c1ccc(Br)o1
inactive: growth inhibition [1] -4.67% | growth inhibition [2] 0.21% | viability increase [3] -3.03% | viability [4] 69.6% | viability [5] 59.7% | inhibition [6] 2.62% | RAM network inhibition [7] 5.05%

CCCCCCN=CC1=C(O)C(C(=O)OC)C(C)(C)CC1=O (configuration not stated)
inactive: growth inhibition [1] -10.1% | growth inhibition [2] -3.98% | viability increase [3] 1.15% | viability [4] 95.1% | viability [5] 95.3% | inhibition [6] 0.93% | RAM network inhibition [7] 0.11%

CCCCn1c(C(C)NC(=O)CC)nc2ccccc21 (configuration not stated)
inactive: growth inhibition [1] -12.9% | growth inhibition [2] -3.19% | viability increase [3] -3.16% | viability [4] 92.2% | viability [5] 92.7% | inhibition [6] 0.01% | RAM network inhibition [7] -0.63%

CCOC(=O)C1CCN(CC(O)COc2ccc(C(C)(C)CC)cc2)CC1 (configuration not stated)
inactive: growth inhibition [1] -14% | growth inhibition [2] -10.4% | viability increase [3] -4.71% | viability [4] 65.6% | viability [5] 73.5% | inhibition [6] -0.58% | RAM network inhibition [7] 0.78%

Cc1ccc(C)c(N2CCN(CC(=O)Nc3ccc4[nH]c(=O)[nH]c4c3)CC2)c1
inactive: growth inhibition [1] -13.7% | growth inhibition [2] -14.9% | viability increase [3] -5.54% | viability [4] 92.9% | viability [5] 89.1% | inhibition [6] 0.03% | RAM network inhibition [7] 1.87%

CC(C)c1nnc(NC(=O)CCN2C(=O)c3ccccc3C2=O)s1
inactive: growth inhibition [1] -11.7% | growth inhibition [2] -0.03% | viability increase [3] 0.32% | viability [4] 104% | viability [5] 106% | inhibition [6] 3.73% | RAM network inhibition [7] 5.82%

CSc1cccc(NC(=O)CN2C(=O)c3ccccc3S2(=O)=O)c1
inactive: growth inhibition [1] -2.94% | growth inhibition [2] 3.68% | viability increase [3] -0.41% | viability [4] 106% | viability [5] 101% | inhibition [6] 0.095% | RAM network inhibition [7] 0.05%

Cc1noc(C)c1S(=O)(=O)N(CC(=O)NCc1ccc(Cl)cc1)c1ccc2c(c1)OCO2
inactive: growth inhibition [1] -13.6% | growth inhibition [2] -7.5% | viability increase [3] -3.36% | viability [4] 104% | viability [5] 97.9% | inhibition [6] 2.81% | RAM network inhibition [7] 1%

O=c1c(/C=N/O)c(Nc2ccccc2)nc2ccccn12
inactive: growth inhibition [1] -10.8% | growth inhibition [2] 10.2% | viability increase [3] -6.27% | viability [4] 93.8% | viability [5] 76.5% | inhibition [6] 0.56% | RAM network inhibition [7] 4.18%

CCOc1ccc(N(CC(=O)Nc2cccc(F)c2)S(=O)(=O)c2c(C)noc2C)cc1
inactive: growth inhibition [1] -3.51% | growth inhibition [2] -8.12% | viability increase [3] -5.24% | viability [4] 66.5% | viability [5] 56.2% | inhibition [6] 3.33% | RAM network inhibition [7] 5.5%

COc1ccc(OCCC(=O)OCC(=O)NCc2ccco2)cc1
inactive: growth inhibition [1] -11% | growth inhibition [2] 1.25% | viability increase [3] -1.75% | viability [4] 92.2% | viability [5] 92.2% | inhibition [6] 1.01% | RAM network inhibition [7] 4.11%

Cc1ccc2oc3c(c(=O)c2c1)C(c1ccc(F)cc1)N(CCCN1CCOCC1)C3=O (configuration not stated)
inactive: growth inhibition [1] -3.52% | growth inhibition [2] -0.585% | viability increase [3] -4.72% | viability [4] 91% | viability [5] 89.6% | inhibition [6] 0.595% | RAM network inhibition [7] 0.29%
